We go through 16 compounds from ChEMBL document CHEMBL1153046, “Synthesis and antitumor activity of substituted triazolo[4,3-a]pyrimidin-6-sulfonamide with an incorporated thiazolidinone moiety” (2009).

Common to all, as to format: functional
One assay concerns NCI-H460. Kind of assay: Antiproliferative activity against human NCI-H460 cells assessed as cell growth at 100 uM after 48 hrs by alamar blue assay. Conditions: NCI-H460, 48 h, read-out: Activity. The gist of the method:
(§1)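 NCI three-cell-line primary screen. Cells are seeded and preincubated in microtiter plates. Compound is added at a single 10^-4 M concentration and cultures are incubated 48 h. The end-point is read with alamar blue. Results are given as percent growth relative to untreated control cells.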
A general note: The colour change of resazurin is a common sign of viable cells or microbes.

For another assay, the system named is MCF7. The assay can be described thus: Antiproliferative activity against human MCF7 cells assessed as cell growth at 100 uM after 48 hrs by alamar blue assay. Conditions: MCF7, 48 h, read-out: Activity. The gist of the method:
as §1

Another assay has as its system SF-268. The assay can be described thus: Antiproliferative activity against human SF268 cells assessed as cell growth at 100 uM after 48 hrs by alamar blue assay. The following applies: SF-268, 48 h, read-out: Activity. The gist of the method:
as §1

For `COc1ccc(/C=N/c2nc3[nH]nc(C)n3c(=O)c2S(=O)(=O)Nc2ccc(OC)cc2)cc1`, the results for the growth at 100 µM in the assay with NCI-H460, in the assay on MCF7 and with SF-268 were 82%, 86% and 91%, respectively.

Turning to `COc1ccc(/C=N/c2nc3[nH]nc(C)n3c(=O)c2S(=O)(=O)NN2C(=O)C(CN3CCN(C)CC3)SC2c2ccc(C)cc2)cc1` (stereo not drawn), the growth at 100 µM with NCI-H460 was found to be 109%; in the assay with MCF7, 55%; in the assay on SF-268, 102%.

`COc1ccc(/C=N/c2nc3[nH]nc(C)n3c(=O)c2S(=O)(=O)N/N=C/c2ccc(Cl)cc2)cc1`: the results for the growth at 100 µM with NCI-H460, in the assay with MCF7 and in the assay on SF-268 were 73%, 93% and 101%, respectively.

Regarding `COc1ccc(/C=N/c2nc3[nH]nc(C)n3c(=O)c2S(=O)(=O)NN2C(=O)C(CN3CCOCC3)SC2c2ccc(C)cc2)cc1` (stereo not drawn), the growth at 100 µM with NCI-H460 worked out at 63%; with MCF7, 67%; in the assay with SF-268 it was 82%.

Turning to `COc1ccc(/C=N/c2nc3[nH]nc(C)n3c(=O)c2S(=O)(=O)NN2C(=O)C(CN3CCOCC3)SC2c2ccc(Cl)cc2)cc1` (stereo not drawn), the values for the growth at 100 µM in the assay with NCI-H460, with MCF7 and in the assay on SF-268 were 68%, 94% and 95%, respectively.

On to `COc1ccc(/C=N/c2nc3[nH]nc(C)n3c(=O)c2S(=O)(=O)NN2C(=O)CSC2c2ccc(Cl)cc2)cc1` (stereo not drawn), for which the growth at 100 µM in the assay with NCI-H460 worked out at 88%; with MCF7, 90%; in the assay with SF-268, 84%.

`COc1ccc(/C=N/c2nc3[nH]nc(C)n3c(=O)c2S(=O)(=O)N/N=C/c2cccs2)cc1`: the growth at 100 µM with NCI-H460 was 13%; with MCF7 it was 66%; in the assay on SF-268 it was 62%.

On to `COc1ccc(/C=N/c2nc3[nH]nc(C)n3c(=O)c2S(=O)(=O)NN2C(=O)CSC2c2ccc(C)cc2)cc1` (stereo not drawn), for which the growth at 100 µM turned out to be 67% in the assay with NCI-H460, 72% with MCF7 and 63% in the assay with SF-268.

For the compound `COc1ccc(/C=N/c2nc3[nH]nc(C)n3c(=O)c2S(=O)(=O)N/N=C/c2ccc(C)cc2)cc1`, the growth at 100 µM in the assay on NCI-H460 amounted to 83%; in the assay on MCF7 it was 87%; in the assay with SF-268 it was 93%.

Turning to `COc1ccc(/C=N/c2nc3[nH]nc(C)n3c(=O)c2S(=O)(=O)Nc2ccc(C)cc2)cc1`, the results for the growth at 100 µM in the assay on NCI-H460, in the assay with MCF7 and in the assay with SF-268 were 89%, 83% and 85%, respectively.

Consider `COc1ccc(/C=N/c2nc3[nH]nc(C)n3c(=O)c2S(=O)(=O)Nc2ccc(Cl)cc2)cc1`, for which the growth at 100 µM with NCI-H460 was 102%; in the assay with MCF7 it was 87%; in the assay on SF-268, 87%.

As for `COc1ccc(/C=N/c2nc3[nH]nc(C)n3c(=O)c2S(=O)(=O)NN2C(=O)CSC2c2ccc(OC)cc2)cc1` (stereo not drawn), the figures for the growth at 100 µM with NCI-H460, in the assay with MCF7 and in the assay with SF-268 were 118%, 91% and 94%, respectively.

As for `COc1ccc(/C=N/c2nc3[nH]nc(C)n3c(=O)c2S(=O)(=O)NN)cc1`, the figures for the growth at 100 µM in the assay with NCI-H460, in the assay with MCF7 and in the assay on SF-268 were 45%, 43% and 55%, respectively.

For the compound `COc1ccc(/C=N/c2nc3[nH]nc(C)n3c(=O)c2S(=O)(=O)NN2C(=O)CSC2c2cccs2)cc1` (stereo not drawn), the figures for the growth at 100 µM in the assay with NCI-H460, in the assay on MCF7 and in the assay with SF-268 were 106%, 89% and 98%, respectively.

On to `COc1ccc(/C=N/c2nc3[nH]nc(C)n3c(=O)c2S(=O)(=O)NN2C(=O)C(CN3CCN(C)CC3)SC2c2ccc(Cl)cc2)cc1` (stereo not drawn), for which the growth at 100 µM in the assay with NCI-H460 stood at 86%; in the assay with MCF7, 102%; with SF-268 it was 106%.

Take `COc1ccc(/C=N/NS(=O)(=O)c2c(/N=C/c3ccc(OC)cc3)nc3[nH]nc(C)n3c2=O)cc1`: the growth at 100 µM in the assay on NCI-H460 came out at 55%; with MCF7, 83%; with SF-268, 85%.
